Assay outcomes from PubChem.
CHRM4 antagonist: CHRM4 antagonism in calcium assay; inhibition, % at 3 µM; P08173; AID 624125; 360,000 compounds, 0.73% hits; CHO-hM4 cells, ACh EC80, Fluo-8 calcium fluorescence;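 active = inhibition above its plate's cutoff, the mean inhibition of sample wells plus 3 SD, cut at about 27% in these data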;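 note: 0% = acetylcholine EC80 with DMSO and 100% = DMSO without agonist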
Target sequence (P08173 whole entry, looked up): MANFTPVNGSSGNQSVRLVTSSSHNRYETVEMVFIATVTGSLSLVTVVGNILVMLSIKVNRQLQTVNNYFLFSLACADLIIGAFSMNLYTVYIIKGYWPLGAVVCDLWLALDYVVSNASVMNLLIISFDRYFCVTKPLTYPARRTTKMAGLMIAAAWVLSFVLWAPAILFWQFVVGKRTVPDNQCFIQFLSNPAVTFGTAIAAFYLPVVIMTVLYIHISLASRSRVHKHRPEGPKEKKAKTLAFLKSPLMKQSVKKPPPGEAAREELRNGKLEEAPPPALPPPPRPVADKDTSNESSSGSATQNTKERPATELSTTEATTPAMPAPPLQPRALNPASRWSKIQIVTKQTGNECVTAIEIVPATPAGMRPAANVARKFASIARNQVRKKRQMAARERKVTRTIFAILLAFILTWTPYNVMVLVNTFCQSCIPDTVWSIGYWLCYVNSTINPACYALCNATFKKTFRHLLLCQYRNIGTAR
M4 PAM: CHRM4 positive allosteric modulation. P08173. CHO-K1 hM4/Gqi5, Fluo-8 calcium fluorescence, ACh EC20; 0% = ACh EC20, 100% = maximal ACh. activation, % at 3 µM. 360,000 compounds, 0.4% hits. AID 624126;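 active = activation above its plate's cutoff, the mean activation of sample wells plus 3 SD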
M5 antag: blocks acetylcholine activation of human M5 receptor. 360,000 compounds, 0.59% hits. CHO-hM5 cells, Fluo-8 calcium fluorescence, ACh EC80. inhibition, % at 3 µM;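 active = inhibition above a per-plate cutoff, the mean of that plate's test compounds plus 3 SD, cut at about 27% in these data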;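 note: 0% = acetylcholine EC80 with DMSO and 100% = DMSO without agonist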
M5 PAM: potentiates acetylcholine response at human M5 receptor; CHO-K1 hM5, Fluo-8 calcium, ACh EC20 PAM; 0% = ACh EC20, 100% = ACh EC100; AID 624038; activation, % at 3 µM; 360,000 compounds, 0.3% hits;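 active = activation above the run cutoff, the mean activation of all test compounds plus 3 SD, cut at about 18% in these data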
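Probe or stimulus: acetylcholine, EC20 level; Assay system: human M5 receptor in CHO-K1 cells; Schedule: compound preincubation 140 s before EC20 acetylcholine addition; Technique: intracellular calcium via Fluo-8 fluorescence; Dosing: single-point, 3 µM nominal; Read-out basis: percent activation from peak-over-basal fluorescence ratio, scaled EC20-to-EC100 acetylcholine; Repeats: one well per compound, no replicates.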
CHRM5 agonist: agonists of human muscarinic M5 receptor (CHRM5). AID 624037. activation, % at 3 µM. CHO-K1 hM5 cells, Fluo-8 calcium fluorescence; 0% DMSO wells, 100% maximal acetylcholine response. 360,000 compounds, 0.19% hits;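 active = activation above the run's mean over test compounds plus 3 SD, cut at about 23% in these data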;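 note: signal is peak over basal fluorescence ratio across the kinetic read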
M4 ag: agonists of human muscarinic M4 receptor (CHRM4); CHO-K1 hM4/Gqi5, Fluo-8 calcium fluorescence; vehicle 0%, full acetylcholine response 100%; 360,000 compounds, 0.14% hits; AID 624127; P08173; activation, % at 3 µM;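 active = activation above the run mean over all test wells plus 3 SD, cut at about 32% in these data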;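 note: peak over basal fluorescence ratio per well then scaled between controls; 0% = DMSO wells and 100% = acetylcholine at EC100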
Active calls of the source: *. Sampled rows, rich in hits. Any-hit rate of the full collection: about 1.9%.

SMILES	CHRM4 antagonist	M4 PAM	M5 antag	M5 PAM	CHRM5 agonist	M4 ag
COCCNC(=O)CCC1CCN(Cc2ccc(-c3ccccc3)cc2)CC1	57*	-16	7	-29	-24	1
CCC(C)NC(=O)C1CCCN(c2nc(C)cc(OC)n2)C1 (stereo not given)	-12	25*	-17	20*	-7	2
CN1C(CC(=O)Nc2ccc(Cl)cc2Cl)c2ccccc2CC1(C)C (stereo not given)	29*	-14	12	-9	-9	-1
Cc1ccc(C(=O)NCCNc2ncc(C(F)(F)F)cc2Cl)cc1[N+](=O)[O-]	11	-20	27*	-16	-7	7
CS(=O)(=O)N(Cc1ccc(C(=O)NN=C2CCCCCC2)cc1)c1ccccc1	-2	9	13	25*	2	0
CC(c1ccccc1)N(CCC(c1ccccc1)C1CCOC(C)(C)C1)C(=O)c1ccco1 (stereo not given)	-5	-8	30*	-17	-7	4
CC1Nc2ncnc(N3CCc4ccccc4C3)c2N(Cc2ccccc2)C1=O (stereo not given)	0	-5	3	4	4	2
O=C1NC[C@H](CCCCN2CCN(CCc3ccccc3)C(=O)C2=O)N(Cc2ccccc2)C1=O	-2	4	-6	3	0	0
O=C(COC(=O)c1cc(S(=O)(=O)N2CCCC2)ccc1O)Nc1ccc(S(=O)(=O)N2CCOCC2)cc1	15	37*	9	4	-4	4
COc1ccc(/C=C2/C(=O)ON=C2c2ccccc2)cc1OC	-11	8	-11	23*	0	1
CCCS(=O)(=O)NC(=O)C1(C)CCCN(C(=O)c2ccc(OC)cc2)C1 (stereo not given)	-6	1	-3	3	0	0
CN1CCN(C(c2cccc(Cl)c2)c2ccccc2Cl)CC1 (stereo not given)	64*	-16	87*	-18	-4	3
C[C@H](NC(=O)c1nc[nH]c1C(=O)NCc1ccc(CNC(=O)OC(C)(C)C)cc1)C(=O)OCc1ccccc1	50*	-13	29*	-39	2	24
CCN(CC)CCOC(=O)C(c1ccccc1)C1CCCCC1 (stereo not given)	100*	-19	99*	-19	-1	1
Nc1nc2ncccn2c1-c1ccc(F)c(F)c1	-11	4	-7	3	1	2
Cc1cc(Cl)c(S(=O)(=O)N2CC(C)OC(C)C2)cc1OCC(N)=O (stereo not given)	10	-3	10	-5	0	1
COc1cccc(CN(C)C(=O)c2cc(-c3ccc(F)cc3)nc3ccccc23)c1	16	-9	2	-7	2	14
CCOC(=O)c1sc2nc(C)nc(NCc3cccnc3)c2c1C	7	-3	8	-2	4	1
C#CCn1c2ccccc2c(=O)n1CCOc1ccccc1OC	-4	2	16	-5	1	2
COc1ccc(C(C)(O)c2nc(-c3ccccc3OC)cs2)cc1 (stereo not given)	-3	-2	13	1	1	1
O=C1NC[C@H](CCCCN2CCN(CC3CCCCC3)C(=O)C2=O)N(CCc2ccccc2)C1=O	9	-3	-9	0	2	0
CCc1nc2ccc(C(=O)Nc3ccc(NC(C)=O)cc3)cn2c1N(C)CCCc1ccccc1	26	-13	9	-9	11	9
N#Cc1c(Cl)nc(N/N=C/c2ccccc2)c(Cl)c1Cl	6	4	-4	0	0	0
COc1ccc(-n2nc(C(=O)NCC(=O)NCCCN3CCC(C)CC3)c3ccccc3c2=O)cc1Cl	14	-13	0	1	-4	0
Cc1ccc(-n2c(SCC(=O)Nc3ccc(Cl)cc3)nc(O)cc2=O)cc1	-4	2	32*	-6	-9	0
SMILES	CHRM4 antagonist	M4 PAM	M5 antag	M5 PAM	CHRM5 agonist	M4 ag
OC[C@H]1O[C@@H](c2nc(-c3ccc(C4OCCO4)cc3)no2)[C@H](O)[C@@H]1O	-6	4	9	-3	0	0
COc1cccc(C(C(=O)NCc2ccco2)N(Cc2ccco2)C(=O)Cn2nnc3ccccc32)c1 (stereo not given)	30*	-7	13	-19	-1	9
CC(C)Nc1nc(Nc2ccc(C(N)=O)cc2)c2sccc2n1	5	-6	5	-5	1	7
CC1(C)Cc2c(c(N3CCOCC3)nc3sc(C(=O)Nc4ccccc4)c(N)c23)CO1	-13	5	-7	3	0	5
CCn1cc(C(=O)NCc2ccco2)c(=O)c2ccc(C)nc21	-22	19*	-10	13	-1	1
COCCNC(=O)C1(C)CCCN(C(=O)c2ccco2)C1 (stereo not given)	-12	1	6	5	0	0
CN1CCN(CC#CCC(O)(c2ccccc2)c2ccccc2)CC1	0	6	-11	8	-3	1
O=C(NC1CCCC1)C(c1ccccc1)n1c(-c2cccc3ccccc23)nc2ccccc21 (stereo not given)	74*	-15	-1	-18	-4	-1
CCOC(=O)C1CCN(C(=O)COC(=O)/C=C/c2cccc(OC)c2OC)CC1	-12	18	3	1	24*	7
COc1ccccc1NS(=O)(=O)c1cccc(-n2c(O)c(C=Nc3ccccc3C(=O)O)c3ccccc3c2=O)c1	1	36*	-3	9	-1	-2
COc1cc(Cn2c3ccc(NC(=O)CC(C)C(F)(F)F)cc3c(=O)n2C)ccc1F (stereo not given)	-15	2	1	-1	4	10
CC(=O)SCC[N+](C)(C)C	-1	-5	20	-20	63*	1
O=C1C(=C2CCc3ccccc32)Cc2ccccc21	5	0	-1	-2	-2	0
CC1CC(O)C2C3(C)CCCC2(COC3=O)C12CCC1(CCOC1=O)O2 (stereo not given)	-9	4	5	-5	1	1
COc1cccc(/C=C/C(=O)OCCN2C(=O)c3ccccc3C2=O)c1	-17	-7	4	-10	0	14
CC(=O)Nc1ccc(S(=O)(=O)Nc2cccc3cccnc23)cc1	10	-6	5	-3	1	6
CC(=O)OCCCN(C)CC/C=C1/c2ccccc2CSc2ccccc21	36*	-53	19	-35	-20	3
Cc1noc(C)c1S(=O)(=O)Nc1ccc(C(=O)N2CCc3ccccc3C2)cc1	-1	-1	-18	20*	-2	3
CCC(C)c1ccccc1NC(=O)C(C)OC(=O)CN1C(=O)NC(C)(C)C1=O (stereo not given)	-14	26*	6	1	3	1
c1ccc(-c2csc(Nc3ccccn3)n2)cc1	0	4	-8	14	13	-1
